Source: PubChem
This is a sample that favours compounds with a hit; in the whole collection about 4.7% have one here.
GRIN3A LBD mod: modulates the human NR3A ligand-binding domain; Tm shift relative to glycine control, % at 25 µM; actives 2.5% (n = 340,000); NR3A LBD differential scanning fluorimetry, Tm shift; 0% = protein alone, 100% = glycine-bound protein;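 active = melting temperature shift of at least 10% of the positive control shift, at one fixed dose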
ADAM17 inh: ADAM17 inhibition, QFRET primary screen; P78536; recombinant ADAM17, EDANS/DABCYL FRET peptide cleavage; inhibition, % at 6.95 µM; actives 0.83% (n = 370,000); AID 720648;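 active = inhibition above the mean of compounds lying between control limits plus 3 SD, set per campaign, cut at about 8.5% in these data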;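 also: 0% = DMSO-only wells as the low control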
MT1-MMP act inh: MT1-MMP (human) activation inhibition; P50281; HT1080 RFP-PRO-GFP cells, GFP/RFP ratio fluorescence, overnight; percent of plate control window, DMSO zero; GFP/RFP ratio change, % at 20 µM; actives 0.061% (n = 360,000); AID 651647;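 active = GFP/RFP ratio change of at least 30% with cell ATP level not reduced by more than half and red fluorescence within 50% of control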
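Assay system: HT1080 cells carrying an RFP-PRO-GFP reporter | Dosing: Single dose of 20 µM compound, 1% DMSO final | Incubation: Cells overnight before dosing, compound overnight, 37 °C, 5% CO2 | Evaluation: GFP/RFP fluorescence ratio | Control set: DMSO and RFP-L50D-GFP cell wells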
ADAM10 inh: inhibitors of human ADAM10. O14672. inhibition, % at 7 µM. AID 720582. recombinant ADAM10, EDANS/DABCYL FRET peptide cleavage, 3 h. actives 0.62% (n = 370,000);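 active = inhibition above a per-campaign cutoff equal to the mean of compounds falling between control-based bounds plus 3 SD, cut at about 20% in these data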;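 also: 0% = DMSO wells while the 100% control is not disclosed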
Target sequence (O14672 214-748 limits assumed): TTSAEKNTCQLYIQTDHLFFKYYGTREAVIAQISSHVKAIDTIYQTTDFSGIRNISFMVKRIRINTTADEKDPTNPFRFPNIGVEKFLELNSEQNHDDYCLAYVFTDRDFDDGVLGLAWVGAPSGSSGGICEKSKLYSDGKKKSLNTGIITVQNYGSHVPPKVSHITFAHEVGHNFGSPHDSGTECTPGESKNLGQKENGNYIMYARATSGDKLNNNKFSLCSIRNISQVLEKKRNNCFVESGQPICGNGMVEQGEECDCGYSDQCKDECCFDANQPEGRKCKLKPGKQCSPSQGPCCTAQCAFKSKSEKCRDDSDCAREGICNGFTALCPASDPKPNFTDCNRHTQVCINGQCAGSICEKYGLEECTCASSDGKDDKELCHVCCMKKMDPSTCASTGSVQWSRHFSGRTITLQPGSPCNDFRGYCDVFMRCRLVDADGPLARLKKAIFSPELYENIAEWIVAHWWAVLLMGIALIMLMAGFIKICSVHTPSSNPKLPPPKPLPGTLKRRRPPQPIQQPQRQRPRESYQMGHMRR
MPTP inh: inhibitors of mitochondrial permeability transition pore | inhibition, % at 10 µM | isolated mouse mitochondria, Ca2+ swelling absorbance, 30 min | actives 1.4% (n = 360,000);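 active = inhibition of 50% or more, scaled per plate between neutral and stimulator controls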;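 also: 0% = DMSO wells given calcium and 100% = 1 mM EGTA wells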
SKN-1 block: blocks SKN-1 activity in C. elegans; C. elegans VP596 Pgst-4::GFP/RFP ratio, acrylamide-induced, 24 h; inhibition, % at 21.8 µM; actives 0.49% (n = 360,000); AID 624304;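 active = interference check ratio from 0.5 to 1.5 plus GFP to RFP signal ratio inhibition reaching or exceeding a fixed threshold, cut at about 30% in these data, passing the limit was not always enough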
ADAM10 confirm: human ADAM10 inhibition, confirmation; shares compounds with ADAM10 inh; ADAM10 QFRET peptide cleavage, EDANS fluorescence; inhibition, % at 6.95 µM; actives 1% (n = 2,100);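 active = inhibition above about 20% chosen separately for each screening run, limit read from the data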;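 also: 0% = DMSO wells and 100% = marimastat wells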
ADAM17 ctr: ADAM17 inhibition, counter-screen for ADAM10 exosite hits; shares compounds with ADAM10 inh; ADAM17 QFRET peptide cleavage, EDANS fluorescence; inhibition, % at 6.95 µM; actives 0.5% (n = 2,100);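 active = mean triplicate inhibition above the solvent-only control wells' mean plus 3 SD, cut at about 12% in these data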;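 also: 0% = DMSO wells and 100% = marimastat wells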
ADAM10 counter: ADAM10 inhibition, counter-screen for ADAM17 exosite hits; actives 47% (n = 2,900); inhibition, % at 6.95 µM; shares compounds with ADAM17 inh; recombinant ADAM10, EDANS/DABCYL FRET peptide cleavage, 3 h;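 active = mean inhibition over the triplicate runs exceeds the activity threshold set in the earlier primary screen, cut at about 20% in these data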;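 also: 0% = DMSO wells and 100% = marimastat wells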
ADAM17 confirm: confirmation of inhibitors of human ADAM17 | shares compounds with ADAM17 inh | recombinant ADAM17, EDANS/DABCYL QFRET peptide cleavage | inhibition, % at 6.95 µM | actives 65% (n = 2,900) | AID 743257;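 active = mean inhibition across replicates above the hit cutoff set in the primary screen, cut at about 8.5% in these data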;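 also: 0% = DMSO wells and 100% = marimastat wells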
An asterisk follows results filed as active; x = no result shown.

SMILES	GRIN3A LBD mod	ADAM17 inh	MT1-MMP act inh	ADAM10 inh	MPTP inh	SKN-1 block	ADAM10 confirm	ADAM17 ctr	ADAM10 counter	ADAM17 confirm
O=C1CCCC2=C1C(c1ccccc1)C1C(=O)c3ccccc3C1=N2 (configuration not stated)	-10.2	-1.1	7.2	-4.2	4.1	1.2	x	x	x	x
OC(COCC(F)(F)C(F)(F)C(F)(F)C(F)F)Cn1c2ccccc2c2ccccc21 (configuration not stated)	29.1*	14.7*	2.5	34.0*	8.5	4.8	12.1	5.4	29.2*	19.1*
O=C(Nc1ccccc1)/C(=C/c1ccccc1)c1ccccc1	3.5	2.9	-1.4	8.1	4.1	9.2	x	x	x	x
O=[N+]([O-])c1cccnc1N1CCC(c2cc(-c3cccc(C(F)(F)F)c3)n[nH]2)CC1	6.3	10.5*	3.9	20.2*	0.6	0.9	14.8	3.3	47.8*	19.4*
Cn1nc(-c2ccccc2)nc1-c1ccccc1	-2.6	0.8	1.4	1.2	0.6	20.0	x	x	x	x
O=C(CSCc1ccc([N+](=O)[O-])cc1)NC1CC2CCC1C2 (configuration not stated)	0.6	1.4	1.8	4.0	0.2	6.9	x	x	x	x
COc1ccc(OC)c(NC(=S)NCCC(c2ccccc2)c2ccccc2)c1	4.5	8.7*	2.5	21.4*	-0.3	21.7	6.9	1.5	23.4*	21.6*
Cn1nc(C(C)(C)C)cc1C(=O)N1CCCCC1c1cc(C(=O)Nc2cccc3c2CCCC3)no1 (configuration not stated)	x	12.2*	-7.6	21.4*	-1.3	14.6	6.6	1.7	18.3	9.2*
COc1ccc(N/N=C(\C#N)C(=N)N2CCOCC2)cc1	1.9	8.8*	-1.6	7.1	-1.5	0.6	x	x	12.6	5.8
CC(c1ccon1)N(C)C(=O)CCc1nnc(CCCCc2ccccc2)o1 (configuration not stated)	-2.2	-4.6	-6.3	-1.1	0.2	-4.2	x	x	x	x
CN(c1ccc(OCC(=O)OCC(=O)Nc2ccc(Br)cc2)cc1)S(=O)(=O)c1cccs1	2.7	12.1*	-1.9	20.1*	1.5	6.5	7.3	1.9	30.7*	16.1*
Cc1cc(Cl)ccc1OCC(=O)NC(=S)Nc1ccc(Cl)cn1	0.9	-1.8	1.2	-3.5	-0.2	8.0	x	x	x	x
Cc1ccc(SCC(=O)c2c(C)[nH]c3ccccc23)cc1	0.4	0.7	-2.0	-0.1	1.7	-4.5	x	x	x	x
O/N=C/c1cc(Br)ccc1OCc1ccccc1F	-33.8	9.1*	1.8	20.6*	1.3	-5.7	5.5	1.4	29.9*	16.8*
N#Cc1ccccc1/C=C/C(=O)N1CCOCC1	0.7	-1.1	0.3	3.7	-2.2	-5.3	x	x	x	x
CC(C)c1ccc(CC(=O)N2CCC2(C)C(=O)Nc2cccc(C#N)c2)cc1 (configuration not stated)	x	0.4	-0.7	5.6	2.1	-1.0	x	x	x	x
